S1P4 ag = agonists of human S1P4 receptor; O95977; S1P4-expressing cell line, agonist reporter assay; activation, % at 4.98 µM; 220,000 tested, 0.35% active; in the data active = activation above about 11%;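 also: 0% = DMSO vehicle and 100% = reference agonist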
Lmaj promast = Leishmania major promastigote growth inhibition | inhibition, % at 10 µM | 200,000 tested, 9% active | Leishmania major promastigotes, resazurin fluorescence viability | AID 1063; in the data active = inhibition above about 50%;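 also: promastigotes grown with compound for 44 hours at 28 °C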
S1P4 antagonist = human S1P4 receptor antagonism; inhibition, % at 4.98 µM; 220,000 tested, 0.26% active; O95977; S1P4-expressing cells, antagonist mode, reporter read-out; in the data active = inhibition above about 29%;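 also: 0% = wells stimulated with agonist and 100% = vehicle wells without agonist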
MDM2 E3 inh = Mdm2 E3 ligase (human) inhibition. Q00987. cell-based MDM2 ubiquitination luciferase reporter, 2 h; 0 = plate control, 100 = twice control, blank-subtracted. signal enhancement, % at 5 µM. 210,000 tested, 0.11% active;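 active = signal enhancement of 30% or more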;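 also: luminescence tracks abundance of the self-degrading MDM2-luciferase fusion protein; higher signal means inhibition of MDM2 E3 ligase activity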
Target sequence (Q00987 whole entry, looked up, the tested form may be a part): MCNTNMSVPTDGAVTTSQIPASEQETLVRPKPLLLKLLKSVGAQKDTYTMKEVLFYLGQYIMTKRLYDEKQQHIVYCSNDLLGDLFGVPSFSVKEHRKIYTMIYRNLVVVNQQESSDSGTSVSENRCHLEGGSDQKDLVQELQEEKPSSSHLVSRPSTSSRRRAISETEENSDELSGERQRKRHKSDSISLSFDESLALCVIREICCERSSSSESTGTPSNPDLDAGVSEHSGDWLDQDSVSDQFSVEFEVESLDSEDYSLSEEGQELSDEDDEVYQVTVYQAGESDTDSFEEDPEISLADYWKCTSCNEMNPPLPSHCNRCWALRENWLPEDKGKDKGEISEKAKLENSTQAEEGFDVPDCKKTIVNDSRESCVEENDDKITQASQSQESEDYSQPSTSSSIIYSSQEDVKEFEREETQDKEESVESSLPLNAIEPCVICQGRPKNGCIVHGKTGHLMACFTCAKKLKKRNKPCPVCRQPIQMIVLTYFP
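Assay system: mammalian cells stably expressing self-ubiquitinating, self-degrading MDM2 E3–luciferase fusion. Quantity: 2000 cells in each well. Medium: DMEM culture medium. Compound dosing: single-point 5 µM. Timing: cell settling 4 h, compound treatment 2 h, both 37 °C. Technique: luciferase luminescence. Read-out basis: percent signal gain over controls, blank-subtracted. Benchmarks: plate controls and plate blanks.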
S1P3 antag = antagonists of human S1P3 receptor. Q99500. CHO S1P3 NFAT-BLA reporter, FRET fluorescence, antagonist mode. inhibition, % at 4.98 µM. 170,000 tested, 0.27% active. AID 485;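 active = inhibition above the plate cutoff, the mean inhibition of test wells on that plate plus 3 SD, cut at about 28% in these data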;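 also: cells challenged with S1P at its EC80 of 0.8 µM; blue over green emission ratio from cleaved BLA substrate after 4 h stimulation; 0% = S1P-stimulated wells and 100% = unstimulated DMSO-only wells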
Active calls of the source: *; . = not tested or not shown. The full list was thinned out, with hits kept by preference.

SMILES	S1P4 ag	Lmaj promast	S1P4 antagonist	MDM2 E3 inh	S1P3 antag
Fc1ccc(CO/N=C2\CCCc3nonc32)cc1	2	2	-4	-4	-5
NC(=NCCc1c[nH]c2ccccc12)NC(=O)c1ccc(Cl)cc1	0	60*	-5	-2	-2
COc1ccc2[nH]c(=O)c(CN(C(C)=O)C3CCCCC3)cc2c1	2	-1	-6	2	-11
C/C(CC(=O)Nc1ccc(Cl)c(C(F)(F)F)c1)=N\NC(N)=S	1	97*	-8	2	-7
CC(/C=C/c1ccccc1)=N/NC(=O)Cn1nnc(N)n1	0	.	-1	-4	-13
COc1ccc(CCNC2CC(C)N(C)CC2C)cc1OC (stereo unspecified)	2	69*	5	-11	.
COc1ccc(C(=O)Nc2ccccc2C(=O)NC(Cc2ccc(O)cc2)C(=O)NNC(=O)c2ccccc2)cc1 (stereo unspecified)	0	62*	-19	-13	-12
N#Cc1c(C(F)(F)F)cc(C2CC2)[nH]c1=O	-1	-8	7	-8	62*
Cc1ccc(-n2c(=O)c3c4c(sc3n(Cc3cc(=O)n5ccccc5n3)c2=O)CCC4)cc1C	0	74*	-3	0	-18
O=C(CCNc1ccccc1)c1cccc([N+](=O)[O-])c1	-1	96*	11	-13	.
CCCn1ncc(/C=N/O)c1C	3	.	-24	-6	20
O=C(Nc1cnn(Cc2ccc(F)cc2)c1)c1noc2c1CCCC2	1	100*	4	-9	5
Fc1cccc(/C=N/Nc2nc3ccccc3[nH]2)c1	0	83*	14	-3	3
N/C(CCS(=O)(=O)c1ccc(Cl)cc1)=N\OC(=O)c1ccccc1C(F)(F)F	0	.	7	-11	-9
CC(OCC(O)CN(C)Cc1nc2ccccc2c(=O)[nH]1)c1ccc(Cl)cc1 (stereo unspecified)	0	1	7	-17	-6
C=CCNC(=O)c1oc2ccc(S(=O)(=O)N(CC)CC)cc2c1C	0	98*	5	-13	18
CN1CCN(c2cc(N3CCc4ccccc4C3)c(F)cc2[N+](=O)[O-])CC1	0	76*	4	-4	6
CCOc1ccc2nc(NCCNC(=S)NCCCN(C)C)c(C#N)cc2c1	2	56*	-3	-21	5
CCN1C/C(=C/c2ccc(N3CCOCC3)cc2)C(=O)/C(=C/c2ccc(N3CCOCC3)cc2)C1	-1	100*	-1	7	5
O=C(CCN1CCN(CCO)CC1)Nc1ccc(OCc2ccccc2)cc1	1	61*	2	1	5
CCCCC(=O)Nc1ccc(NC(=O)c2ccc(C)c([N+](=O)[O-])c2)cc1OC	0	-2	-7	-2	0
COc1ccccc1C(=O)C1CCCN(Cc2ccc(Oc3ncccn3)cc2)C1 (stereo unspecified)	-1	-2	-1	-4	-1
O=C(C[n+]1ccc(CCSc2ccc(F)cc2)cc1)c1ccccc1	3	6	15	-9	5
O=C(Nc1nc(-c2ccc(S(=O)(=O)N3CCOCC3)cc2)cs1)c1ccccc1	-2	73*	-7	-9	.
Oc1ccc(/C=N/NC(=S)NCCN2CCOCC2)c(O)c1	-1	96*	-10	-14	-15
SMILES	S1P4 ag	Lmaj promast	S1P4 antagonist	MDM2 E3 inh	S1P3 antag
O=C(O)CNCC1COc2ccccc2O1 (stereo unspecified)	2	-7	-13	-25	-19
COc1ccc(OC)c(NC(=O)CC2SC(=Nc3ccccc3)N(CCc3ccccn3)C2=O)c1 (stereo unspecified)	-1	55*	-2	-4	-11
O=C(Nc1ccncc1)C1c2ccccc2Oc2ccccc21	0	24	-5	-9	8
Cc1[nH]c2ccccc2c1C(=O)CN1CCCC1	0	8	3	-13	-14
OC(COc1ccc2ccccc2c1)CN1CCCC1 (stereo unspecified)	-1	74*	-24	-8	-23
Cc1c(C2Nc3ccccc3NC3=C2C(=O)CC(C)(C)C3)cnn1C (stereo unspecified)	1	12	-14	-1	.
COC(=O)C(O)(NC(=O)NC(C)=O)C(F)(F)F (stereo unspecified)	0	-5	-4	-5	-37
CCOC(=O)c1cc[nH]c1CC(=O)NC	2	.	-5	-81	-5
CCN(CC)S(=O)(=O)c1cccc2c(N(C)C)cccc12	2	-3	0	-8	.
CC(C)(C)c1ccc(C(=O)CC(Sc2ccc(Cl)cc2)C(=O)O)cc1 (stereo unspecified)	0	78*	24	-4	4
CCC(=O)N1CCN(c2cc(N3CCN(C)CC3)c(F)cc2[N+](=O)[O-])CC1	0	38	-8	-14	17
N#CC1=C(N)C2=CCCC[C@H]2[C@H](c2ccc(Br)cc2)C1(C#N)C#N	-2	78*	-16	-12	-14
O=C(Cn1c(=O)sc2ccccc21)Nc1ccc(S(=O)(=O)N2CCCC2)cc1	0	80*	-7	-11	-25
Cc1cc(=O)n2[nH]c(N3C(=O)CCC3=O)nc2n1	1	-3	-8	30*	.
COc1ccccc1Cc1nc2ccccc2n1S(=O)(=O)c1ccc(Cl)cc1	1	75*	-4	-5	-4
CC1CN(c2nc3ccccc3nc2C(C#N)C(=O)OC2CCCCC2)CC(C)O1 (stereo unspecified)	-2	64*	-8	-20	-60
CCCCN(CC)CCNC(=O)c1nn(-c2ccc(OC)cc2)c(=O)c2c1c1ccccc1n2C	-1	7	-5	-10	4
CN(C)c1nc(N/N=C/c2ccccc2O)nc(Nc2ccc(F)cc2)n1	-1	84*	16	-14	-7
Cc1ccc(C(=O)NCCNS(C)(=O)=O)cc1	-1	-1	-8	-10	0
Cc1nn(CCCC(=O)Nc2cc(Oc3ccccc3)cc([N+](=O)[O-])c2)c(C)c1[N+](=O)[O-]	0	99*	5	-18	17
COc1ccc(NS(=O)(=O)c2cccc(NC(=O)c3cnccn3)c2)cc1Br	-1	100*	-5	-33	3
CC(C)(C)c1ccc(CN2N=Nc3ccccc3S2(=O)=O)cc1	0	101*	0	6	.
COc1ccc(-c2cnnn2-c2ccc(NC(=O)c3ccc(S(=O)(=O)N4CCCCC4)cc3)cc2)cc1	0	99*	-25	-4	8
CC(C)(C)C(=O)CNCC(=O)C(C)(C)C	0	1	-12	-13	-6

Screening data (PubChem)
